The record followed here is ChEMBL document CHEMBL1137973, “Anthranilate 4H-oxazol-5-ones: novel small molecule antibacterial acyl carrier protein synthase (AcpS) inhibitors” (Bioorg Med Chem Lett, 2004).

One experiment deals with Enterococcus faecalis. In words: Minimum inhibitory concentration required against Enterococcus faecalis VRE strain was determined. It counts as functional. The essentials: (§1)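 MICs against aerobic bacteria were determined by broth microdilution as recommended by NCCLS. Each compound was tested once against each strain. Standard error per run is 1 dilution.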
In another experiment the test system is Streptococcus pneumoniae. In words: Minimum inhibitory concentration required against Streptococcus pneumoniae. It counts as functional. A digest of the protocol: as §1
A short description of experiment [1]: Minimum inhibitory concentration required against […] faecalis ATCC strain was determined. It is filed as functional. The conditions noted are these: Enterococcus faecalis. The essentials: as §1
For experiment [2], the target named is T1, Holo-[acyl-carrier-protein] synthase (Bacillus subtilis (strain 168), UniProt P96618).
T1 sequence (P96618 whole entry): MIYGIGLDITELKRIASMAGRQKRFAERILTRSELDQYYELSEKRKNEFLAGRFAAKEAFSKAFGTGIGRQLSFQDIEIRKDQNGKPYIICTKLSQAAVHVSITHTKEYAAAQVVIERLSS
In words: In vitro inhibitory activity against Holo-[acyl-carrier-protein] synthase was determined using Bacillus subtilis GST-Acp-HTRFassay. The essentials: (§2)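 B. subtilis AcpS at 15 ng/mL was incubated with biotin-CoA and GST-ACP as acceptor. Buffer was 50 mM Tris·HCl pH 8.0 with 7.5 mM MgCl2, 3.75 mM DTT, 0.0375% Tween-20 and BSA. The reaction ran 3 h at room temperature. It was stopped with EDTA/KF containing europium cryptate anti-GST antibody plus streptavidin–allophycocyanin, and read by HTRF. Standard error per run is 10%.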

The subject of a further experiment is Bacillus subtilis. In words: Minimum inhibitory concentration required against Bacillus subtilis was determined. It is filed as functional. A digest of the protocol: as §1
Experiment [3] has as its target T1, Holo-[acyl-carrier-protein] synthase. In words: In vitro inhibitory activity against acyl carrier protein synthase (AcpS) in Bacillus subtilis GST-Acp-HTRFassay. A digest of the protocol: as §2

SMILES strings stand for the structures. Converted amounts (≈) assume the structure as drawn. Where only a bound is given, the exact number is not on record here.

For `O=C(O)c1ccccc1/N=C/c1nc(-c2ccc(Cl)cc2)oc1O`, the minimum inhibitory concentration (MIC) (in the experiment on Enterococcus faecalis; in the experiment with Streptococcus pneumoniae; in experiment [1]; in the experiment on Bacillus subtilis) was over 200 µM each time. Also, the IC50 in experiment [2] is 15000 nM.
Consider `O=C(O)c1cc(Cl)ccc1/N=C/c1nc(-c2ccc(C(F)(F)F)c(F)c2)oc1O`, for which the MIC is 50 µM (≈ 21.4 µg/mL) in the experiment on Enterococcus faecalis, 12.5 µM (≈ 5.36 µg/mL) with Streptococcus pneumoniae, 50 µM (≈ 21.4 µg/mL) in experiment [1] and 50 µM (≈ 21.4 µg/mL) against Bacillus subtilis. Moreover, in experiment [2], half-maximal inhibition (IC50) required 1100 nM.
As to `O=C(O)c1cc(F)ccc1/N=C/c1nc(-c2ccc(C(F)(F)F)cc2)oc1O`, the MIC in the experiment on Enterococcus faecalis amounted to 200 µM (≈ 78.9 µg/mL); in the experiment on Streptococcus pneumoniae it was 100 µM (≈ 39.4 µg/mL); in experiment [1], 100 µM (≈ 39.4 µg/mL); in the experiment with Bacillus subtilis, 200 µM (≈ 78.9 µg/mL). The same compound yielded an IC50 in experiment [2] of 1900 nM.
Turning to `O=C(O)c1cc(Br)c(Cl)cc1/N=C/c1nc(-c2ccc(Cl)cc2)oc1O`, the MIC (in experiment [1]; in the experiment with Bacillus subtilis) was over 200 µM in each case. Also, in experiment [2], the IC50 was over 20000 nM.
On to `O=C(O)c1cc(Br)ccc1/N=C/c1nc(-c2cccc(OC(F)(F)F)c2)oc1O`, for which the minimum inhibitory concentration (MIC) came to 25 µM (≈ 11.8 µg/mL) in the experiment on Enterococcus faecalis, 12.5 µM (≈ 5.89 µg/mL) with Streptococcus pneumoniae, 50 µM (≈ 23.6 µg/mL) in experiment [1] and 25 µM (≈ 11.8 µg/mL) against Bacillus subtilis. In experiment [2], the IC50 amounted to 15000 nM.
Take `O=C(O)c1cc(I)ccc1/N=C/c1nc(-c2ccc(Cl)cc2)oc1O`: the MIC was 50 µM (≈ 23.4 µg/mL) against Enterococcus faecalis, 12.5 µM (≈ 5.86 µg/mL) with Streptococcus pneumoniae, 25 µM (≈ 11.7 µg/mL) in experiment [1] and 200 µM (≈ 93.7 µg/mL) with Bacillus subtilis. The IC50 in experiment [2] was 1300 nM.
As for `O=C(O)c1ccccc1/N=C/c1nc(-c2ccccc2)oc1O`, the IC50 in experiment [2] was over 20000 nM.
Consider `O=C(O)c1cc(Br)c(Cl)cc1/N=C/c1nc(-c2ccc(C(F)(F)F)cc2)oc1O`, for which the MIC against Enterococcus faecalis is 50 µM (≈ 24.5 µg/mL); against Streptococcus pneumoniae it was 100 µM (≈ 49 µg/mL); in experiment [1], 100 µM (≈ 49 µg/mL); with Bacillus subtilis, over 200 µM. The compound also gave an IC50 in experiment [2] of 2000 nM.
With `O=C(O)c1cc(Cl)ccc1/N=C/c1nc(-c2cccc(OC(F)(F)F)c2)oc1O`, the MIC in the experiment on Enterococcus faecalis turned out to be 50 µM (≈ 21.3 µg/mL); in the experiment on Streptococcus pneumoniae it was 25 µM (≈ 10.7 µg/mL); in experiment [1], 100 µM (≈ 42.7 µg/mL); against Bacillus subtilis, 50 µM (≈ 21.3 µg/mL). The compound also yielded an IC50 in experiment [2] of 20000 nM.
As for `O=C(O)c1cc(Br)ccc1/N=C/c1nc(-c2ccc(Cl)cc2)oc1O`, the MIC against Enterococcus faecalis was 200 µM (≈ 84.3 µg/mL); with Streptococcus pneumoniae, 100 µM (≈ 42.2 µg/mL); in experiment [1] it was 100 µM (≈ 42.2 µg/mL); in the experiment with Bacillus subtilis, over 200 µM. The same compound yielded an IC50 in experiment [2] of 3400 nM.
For the compound `Cc1ccc(/N=C/c2nc(-c3cccc(OC(F)(F)F)c3)oc2O)c(C(=O)O)c1`, the MIC was determined as 100 µM (≈ 40.6 µg/mL) against Enterococcus faecalis, 25 µM (≈ 10.2 µg/mL) in the experiment with Streptococcus pneumoniae, 200 µM (≈ 81.3 µg/mL) in experiment [1] and 25 µM (≈ 10.2 µg/mL) against Bacillus subtilis. For the same compound, the IC50 in experiment [3] was 4400 nM.
Consider `CC(=O)Nc1ccc(/N=C/c2nc(-c3ccc(C(F)(F)F)c(F)c3)oc2O)c(C(=O)O)c1`, for which the MIC in the experiment on Enterococcus faecalis was over 200 µM; against Streptococcus pneumoniae, 200 µM (≈ 90.3 µg/mL); in experiment [1] it was over 200 µM; in the experiment on Bacillus subtilis, over 200 µM. This compound gave an IC50 in experiment [2] of 130 nM.
Consider `Cc1ccc(/N=C/c2nc(-c3ccc(C(F)(F)F)cc3)oc2O)c(C(=O)O)c1`, for which the MIC against Enterococcus faecalis is 100 µM (≈ 39 µg/mL); with Streptococcus pneumoniae it was 100 µM (≈ 39 µg/mL); in experiment [1] it was over 200 µM; in the experiment on Bacillus subtilis it was 100 µM (≈ 39 µg/mL). In experiment [2], this compound came in with an IC50 of 830 nM.
With `COc1ccc(-c2nc(/C=N/c3ccc(F)cc3C(=O)O)c(O)o2)cc1`, the MIC (in experiment [1]; with Bacillus subtilis) was over 200 µM throughout. Also, the IC50 in experiment [2] is over 20000 nM.
As to `O=C(O)c1cc(Br)ccc1/N=C/c1nc(-c2ccc(C(F)(F)F)c(F)c2)oc1O`, the MIC is 25 µM (≈ 11.8 µg/mL) in the experiment with Enterococcus faecalis, 12.5 µM (≈ 5.91 µg/mL) in the experiment on Streptococcus pneumoniae, 25 µM (≈ 11.8 µg/mL) in experiment [1] and 50 µM (≈ 23.7 µg/mL) in the experiment with Bacillus subtilis. The midpoint of inhibition in experiment [2], the IC50, lay at 1500 nM.
Turning to `Cc1ccc(/N=C/c2nc(-c3ccc(C(F)(F)F)c(F)c3)oc2O)c(C(=O)O)c1`, the MIC with Enterococcus faecalis was 100 µM (≈ 40.8 µg/mL); against Streptococcus pneumoniae it was 25 µM (≈ 10.2 µg/mL); in experiment [1] it was 100 µM (≈ 40.8 µg/mL); in the experiment on Bacillus subtilis, 25 µM (≈ 10.2 µg/mL). This compound also registered an IC50 in experiment [2] of 270 nM.
`O=C(O)c1cc(F)ccc1/N=C/c1nc(-c2ccc(Cl)cc2)oc1O`: the MIC is 100 µM (≈ 36.1 µg/mL) with Enterococcus faecalis, 200 µM (≈ 72.1 µg/mL) with Streptococcus pneumoniae, 100 µM (≈ 36.1 µg/mL) in experiment [1] and over 200 µM against Bacillus subtilis. In experiment [2], the IC50 is 2100 nM.

Usually MIC stands for the least concentration at which growth counts as inhibited. As usually defined, the IC50 is the concentration that gives 50% inhibition. Read a low IC50 as higher potency.
